Measurements collected from several papers.
Compare with care: the assays were run in different laboratories.

Cc1nn(C)cc1-c1nc2c(N3CCN(Cc4ccc(Cl)cc4)CC3)c(Cl)cnc2[nH]1 — remaining binding (Tyrosine-protein kinase Tec (TEC, Homo sapiens, UniProt P42680); binding, competition with immobilised ligand; 1 µM): 100%
COc1ncccc1-c1cnn2ccc(N3CCN(C(=O)OC(C)C)CC3)nc12 — remaining binding (Serine/threonine-protein kinase SBK1 (SBK1, Homo sapiens, UniProt Q52WX2); binding, competition with immobilised ligand; 1 µM): 84%
C[C@H](C(=O)N[C@H]1COc2ccccc2[C@@H]1S(C)(=O)=O)c1ccc(F)cc1 — inhibition (Beta-3 adrenergic receptor (ADRB3, Homo sapiens, UniProt P13945); cell-free assay; 10 µM): -12%
Cn1c(=O)n(CCC(C)(C)O)c2cc(Nc3nc(N4CCCC(CO)C4)ncc3Cl)ccc21 (centres unmarked) — Dmax (B-cell lymphoma 6 protein (BCL6, Homo sapiens, UniProt P41182); protein level, degrader; SU-DHL-4): ~60%
C=C=CCN — kinact/KI (Primary amine oxidase, liver isozyme (Bos taurus, UniProt Q29437); enzyme activity, inhibitor, fluorescence): 9220 M⁻¹ s⁻¹
Nc1ncc(-c2nc(N3CCOCC3)nc(N3CCOCC3)n2)c(C(F)F)n1 — remaining binding (Calcium/calmodulin-dependent protein kinase type II subunit gamma (CAMK2G, Homo sapiens, UniProt Q13555); binding, competition with immobilised ligand; 10 µM): 73%
C#Cc1n[nH]c2c(-c3cn(C(C)c4ccccn4)c(=O)[nH]c3=O)cc(F)cc12 (centres unmarked) — inhibition (Insulin receptor (INSR, Homo sapiens, UniProt P06213); enzyme activity, inhibitor; 1 µM): 8.5%
CCN(CC)CCCC[C@H](NC(=O)[C@H](CC(C)C)NC(=O)[C@H](C)NC(=O)[C@H](Cc1ccccc1)NC(=O)c1ccc(C(C)(C)C)cc1)C(=O)N[C@@H](CO)C(=O)OC — ΔTm (Bromodomain-containing protein 2, BD1 (BRD2, Homo sapiens, UniProt P25440); thermal stability, DSF; 25 µM): 0.19 °C
